Source: PubChem BioAssay
Calls of active or inactive are those of the source.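 Rule for the calls, unless noted: active = mean duplicate potentiation above the buffer control mean plus 5 SD of buffer wells; inactive = the rest.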

Each compound was assayed against Potassium voltage-gated channel subfamily KQT member 1 (Homo sapiens) (UniProt P51787) (assay: enhancement of KCNQ1 channel thallium flux – FluxOR thallium flux, CHO cells, duplicates, confirmation (AID 493007;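 active = potentiation averaged over duplicate wells exceeding buffer-only control mean by more than 3 SD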;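 for outcome: cells depolarized by a potassium plus thallium sulfate stimulus after compound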)). Settings: KCNQ1 cell line, FluxOR thallium flux fluorescence, at 10 µM; hits give high values, % of reference activator effect, buffer zero.
Method in brief: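 Material: KCNQ1-expressing CHO cell line; Incubation: FluxOR dye loading 90 min, compound exposure 20 min, room temperature; Detection: FluxOR Tl+ flux fluorescence, 10 s baseline plus 110 s recording; Read-out: percent activation between buffer and R-L3 responses; Control set: buffer-only wells as 0% and R-L3 activator as 100%; Replication: duplicate wells per compound.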

Potassium voltage-gated channel subfamily KQT member 1 (Homo sapiens), sequence (P51787 whole entry, looked up): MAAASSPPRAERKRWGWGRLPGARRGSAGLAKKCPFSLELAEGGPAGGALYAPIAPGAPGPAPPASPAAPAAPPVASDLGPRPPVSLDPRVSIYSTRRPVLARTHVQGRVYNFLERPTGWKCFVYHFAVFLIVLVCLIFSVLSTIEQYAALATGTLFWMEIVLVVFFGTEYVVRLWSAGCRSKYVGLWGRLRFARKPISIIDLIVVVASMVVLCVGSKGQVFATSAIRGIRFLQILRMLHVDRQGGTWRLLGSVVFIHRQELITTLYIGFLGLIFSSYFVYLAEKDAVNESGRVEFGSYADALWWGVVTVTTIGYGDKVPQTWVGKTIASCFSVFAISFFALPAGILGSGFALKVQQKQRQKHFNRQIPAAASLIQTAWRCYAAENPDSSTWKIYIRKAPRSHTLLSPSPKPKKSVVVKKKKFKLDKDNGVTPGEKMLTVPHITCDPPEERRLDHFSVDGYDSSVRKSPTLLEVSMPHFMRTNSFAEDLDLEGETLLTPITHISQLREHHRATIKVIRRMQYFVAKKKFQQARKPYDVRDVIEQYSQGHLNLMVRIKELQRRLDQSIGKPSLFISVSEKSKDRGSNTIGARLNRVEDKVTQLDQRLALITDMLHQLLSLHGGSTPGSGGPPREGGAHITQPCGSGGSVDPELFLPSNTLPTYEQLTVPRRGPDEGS

outcome, inactive:
CCOC(=O)C1CCN(C(=O)COc2cc(C)c(Br)c(C)c2)CC1, N=c1sccn1CC(=O)N1N=C(c2ccc(Cl)cc2)CC1c1ccco1 (stereo not drawn), C#CCOCCOCCOCCNc1nc(N2CCN(C(=O)C([C@@H](C)CC)n3cc(C(N)Cc4ccc(O)cc4)nn3)CC2)nc(N2CCN(C(=O)[C@H](CCC(=O)O)n3cc(C(N)CC(C)C)nn3)CC2)n1 (stereo partly drawn), O=C(Nc1ccc(N2CCN(c3ccc(O)cc3)CC2)cc1)Oc1ccccc1, CCCOc1ccc(-c2c(=O)n(O)c3ccccc3[n+]2[O-])cc1, O=C(NC(=S)N1CCCc2ccccc21)c1ccccc1, COCCn1c(SCC(=O)NCc2ccc3c(c2)OCO3)nnc1C(C)C, Cc1cc(C)c(NC(=O)c2cn3c4c(c(N5CCN(C)CC5)c(F)cc4c2=O)OCC3C)c(C)c1 (stereo not drawn), O=C(CNC(=O)C(c1ccccc1)c1ccccc1)N/N=C/c1ccc(O)cc1O, CCN(CC)c1ccc(Nc2cc3n(c(=O)n2)CCc2cc(OC)c(OC)cc2-3)cc1, CCN(CC)C(=O)c1[nH]cnc1C(=O)NCC(=O)OC(C)(C)C, O=Cc1ccccc1OCCCOc1cccc2cccnc12, CCCCCn1c(=O)c(F)cn(Cc2ccc(OC)c([N+](=O)[O-])c2)c1=O, COc1ccc(-c2csc(N(CCCN(C)C)C(=O)c3ccccc3Cl)n2)cc1, c1ccc2c(OCCCCN3CCOCC3)cccc2c1, CNc1ccccc1C(=O)OC(C)C(=O)Nc1ccc(Cl)cn1 (stereo not drawn), C#CC1(NC(=O)NCCCC)CCCCC1, Cc1ccc(-c2ccnc(=S)[nH]2)cc1, CCn1c(CSc2nc3ccccc3n2C)nc2ccccc21, CCC1CCC2(CC1)NC(CO)(CO)CO2 (stereo not drawn)

potentiation, active:
S=c1[nH]cc(Cc2ccccc2)s1 28.5%, COC(=O)C1=C(C(=O)OC)[C@@H]2N(C)c3ccccc3[C@@]23C[C@@H](C(=O)OC)N(C(=O)c2ccc(Br)cc2)C3=N1 104%, Oc1c(CN2CCN(c3ccccn3)CC2)cc(Cl)c2cccnc12 35%, CC(/C=N/n1c(-c2ccc(Cl)cc2)n[nH]c1=S)=C\c1ccco1 28%, COc1ccc(C(=O)NC(=S)NNC(=O)c2ccc3ccccc3n2)cc1 26%, CCCCNC(=S)NC(=O)c1ccc([N+](=O)[O-])cc1 29%, Cc1ccc(OCC(=O)NC(=S)Nc2ccc(Br)cn2)cc1 19.5%, Cc1cccc(C(=O)NC(=S)NNC(=O)COc2ccc(Cl)cc2)c1 52%, Cc1ccc(-n2c(=S)[nH]c3c(oc4ccccc43)c2=O)cc1C 23.5%, CCn1c(SCC(=O)NC(=O)NCc2ccco2)nc2sc(C)c(C)c2c1=O 40.5%, CCCCn1c(=S)[nH]c2ncccc2c1=O 34.5%, O=C(NC(=S)N(Cc1ccccc1)Cc1ccccc1)c1ccccc1F 208%, COc1cccc(OCC(=O)NNC(=O)C(=O)Nc2cccc(C)c2)c1 74.5%, CON/C=N/C(=S)Nc1ncc(C(F)(F)F)cc1Cl 87.5%, COc1cccc(C(=O)Nc2nc(-c3ccccc3)c(-c3ccccc3)o2)c1 31%, Cc1[nH]n(-c2ccc(Cl)cc2)c(=O)c1/C=N/c1nnc(-c2ccccc2)s1 182%, O=C(NC(=S)Nc1ccc(N2CCCCC2)c(Cl)c1)c1cccs1 120%, Oc1c(Br)cc(Cl)cc1C=Nc1ccccc1Br 161%, Cc1cccc(N=Cc2cc(Br)cc(Cl)c2O)c1 27%

What follows are compounds tested against Potassium voltage-gated channel subfamily KQT member 2 (Rattus norvegicus) (UniProt O88943) (assay: KCNQ2 thallium flux enhancement – KCNQ2-CHO-K1 cells, selectivity assay for KCNQ1 potentiator project (AID 493009;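 note: assay conditions were tuned for KCNQ1 rather than KCNQ2 modulators; signal is max minus min fluorescence divided by baseline after thallium stimulus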)). Settings: FluxOR thallium flux fluorescence, at 10 µM; hits give high values, scaled: buffer 0, activator control 100.
Potassium voltage-gated channel subfamily KQT member 2 (Rattus norvegicus), sequence (O88943 whole entry, looked up): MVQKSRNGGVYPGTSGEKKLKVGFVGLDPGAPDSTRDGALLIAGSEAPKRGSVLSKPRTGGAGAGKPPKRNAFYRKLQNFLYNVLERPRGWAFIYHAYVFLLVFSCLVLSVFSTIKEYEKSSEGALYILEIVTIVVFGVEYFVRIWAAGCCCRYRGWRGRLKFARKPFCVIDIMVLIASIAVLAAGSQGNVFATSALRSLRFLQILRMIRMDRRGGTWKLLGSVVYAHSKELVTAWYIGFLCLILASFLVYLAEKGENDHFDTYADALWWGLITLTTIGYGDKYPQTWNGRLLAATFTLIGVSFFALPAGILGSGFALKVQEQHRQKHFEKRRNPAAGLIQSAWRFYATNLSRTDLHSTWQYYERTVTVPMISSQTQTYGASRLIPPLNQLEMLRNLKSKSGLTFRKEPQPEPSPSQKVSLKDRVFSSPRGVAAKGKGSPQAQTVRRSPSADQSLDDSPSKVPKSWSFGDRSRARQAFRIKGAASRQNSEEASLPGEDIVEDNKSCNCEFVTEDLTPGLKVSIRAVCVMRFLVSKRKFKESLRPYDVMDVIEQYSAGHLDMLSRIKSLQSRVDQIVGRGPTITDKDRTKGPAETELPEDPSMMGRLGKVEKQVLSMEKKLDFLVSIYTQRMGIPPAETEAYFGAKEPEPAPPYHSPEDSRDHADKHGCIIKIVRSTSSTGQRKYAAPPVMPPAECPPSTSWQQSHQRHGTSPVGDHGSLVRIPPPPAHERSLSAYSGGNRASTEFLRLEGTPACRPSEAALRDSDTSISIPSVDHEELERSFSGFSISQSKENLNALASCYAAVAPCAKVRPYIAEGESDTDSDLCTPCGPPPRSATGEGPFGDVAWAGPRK

outcome, inactive:
CCOC(=O)C1CCN(C(=O)COc2cc(C)c(Br)c(C)c2)CC1, N=c1sccn1CC(=O)N1N=C(c2ccc(Cl)cc2)CC1c1ccco1 (stereo not drawn), CC(/C=N/n1c(-c2ccc(Cl)cc2)n[nH]c1=S)=C\c1ccco1, C#CCOCCOCCOCCNc1nc(N2CCN(C(=O)C([C@@H](C)CC)n3cc(C(N)Cc4ccc(O)cc4)nn3)CC2)nc(N2CCN(C(=O)[C@H](CCC(=O)O)n3cc(C(N)CC(C)C)nn3)CC2)n1 (stereo partly drawn), O=C(Nc1ccc(N2CCN(c3ccc(O)cc3)CC2)cc1)Oc1ccccc1, Cc1ccc(OCC(=O)NC(=S)Nc2ccc(Br)cn2)cc1, COCCn1c(SCC(=O)NCc2ccc3c(c2)OCO3)nnc1C(C)C, Cc1cc(C)c(NC(=O)c2cn3c4c(c(N5CCN(C)CC5)c(F)cc4c2=O)OCC3C)c(C)c1 (stereo not drawn), O=C(CNC(=O)C(c1ccccc1)c1ccccc1)N/N=C/c1ccc(O)cc1O, CCN(CC)c1ccc(Nc2cc3n(c(=O)n2)CCc2cc(OC)c(OC)cc2-3)cc1, CCN(CC)C(=O)c1[nH]cnc1C(=O)NCC(=O)OC(C)(C)C, O=Cc1ccccc1OCCCOc1cccc2cccnc12, CCCCCn1c(=O)c(F)cn(Cc2ccc(OC)c([N+](=O)[O-])c2)c1=O, COc1ccc(-c2csc(N(CCCN(C)C)C(=O)c3ccccc3Cl)n2)cc1, c1ccc2c(OCCCCN3CCOCC3)cccc2c1, CNc1ccccc1C(=O)OC(C)C(=O)Nc1ccc(Cl)cn1 (stereo not drawn), C#CC1(NC(=O)NCCCC)CCCCC1, Cc1cccc(N=Cc2cc(Br)cc(Cl)c2O)c1, Cc1ccc(-c2ccnc(=S)[nH]2)cc1, CCn1c(CSc2nc3ccccc3n2C)nc2ccccc21, CCC1CCC2(CC1)NC(CO)(CO)CO2 (stereo not drawn)

potentiation, active:
S=c1[nH]cc(Cc2ccccc2)s1 216%, COC(=O)C1=C(C(=O)OC)[C@@H]2N(C)c3ccccc3[C@@]23C[C@@H](C(=O)OC)N(C(=O)c2ccc(Br)cc2)C3=N1 204%, Oc1c(CN2CCN(c3ccccn3)CC2)cc(Cl)c2cccnc12 172%, COc1ccc(C(=O)NC(=S)NNC(=O)c2ccc3ccccc3n2)cc1 160%, CCCCNC(=S)NC(=O)c1ccc([N+](=O)[O-])cc1 190%, CCCOc1ccc(-c2c(=O)n(O)c3ccccc3[n+]2[O-])cc1 243%, Cc1cccc(C(=O)NC(=S)NNC(=O)COc2ccc(Cl)cc2)c1 186%, O=C(NC(=S)N1CCCc2ccccc21)c1ccccc1 148%, Cc1ccc(-n2c(=S)[nH]c3c(oc4ccccc43)c2=O)cc1C 150%, CCn1c(SCC(=O)NC(=O)NCc2ccco2)nc2sc(C)c(C)c2c1=O 173%, CCCCn1c(=S)[nH]c2ncccc2c1=O 173%, O=C(NC(=S)N(Cc1ccccc1)Cc1ccccc1)c1ccccc1F 338%, COc1cccc(OCC(=O)NNC(=O)C(=O)Nc2cccc(C)c2)c1 224%, CON/C=N/C(=S)Nc1ncc(C(F)(F)F)cc1Cl 337%, COc1cccc(C(=O)Nc2nc(-c3ccccc3)c(-c3ccccc3)o2)c1 164%, Cc1[nH]n(-c2ccc(Cl)cc2)c(=O)c1/C=N/c1nnc(-c2ccccc2)s1 466%, O=C(NC(=S)Nc1ccc(N2CCCCC2)c(Cl)c1)c1cccs1 232%, Oc1c(Br)cc(Cl)cc1C=Nc1ccccc1Br 310%
